Laboratory results published in ChEMBL document CHEMBL4002590, “Design and Synthesis of a Pan-Janus Kinase Inhibitor Clinical Candidate (PF-06263276) Suitable for Inhaled and Topical Delivery for the Treatment of Inflammatory Diseases of the Lungs and Skin” (J Med Chem, 2017).
The source made the active and inactive calls. No cut-off for these calls is given here.

Columns and labels:
[1] = Drug metabolism in human liver microsomes assessed as UGT-mediated compound glucuronidation per mg protein in presence of microsomal activator Brij58 and cofactor UDPGA; format: ADME
Summary of the method: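 Human liver microsomes supplemented with the activator Brij58 and cofactor UDPGA, NADPH omitted, to measure phase II glucuronidation turnover.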

[2] = biological target: Non-receptor tyrosine-protein kinase TYK2 (Homo sapiens, UniProt P29597); test: Inhibition of Tyk2 (unknown origin) using peptide substrate preincubated for 60 mins followed by substrate addition and measured after 60 mins by microfluidic assay
Non-receptor tyrosine-protein kinase TYK2, sequence (P29597 whole entry): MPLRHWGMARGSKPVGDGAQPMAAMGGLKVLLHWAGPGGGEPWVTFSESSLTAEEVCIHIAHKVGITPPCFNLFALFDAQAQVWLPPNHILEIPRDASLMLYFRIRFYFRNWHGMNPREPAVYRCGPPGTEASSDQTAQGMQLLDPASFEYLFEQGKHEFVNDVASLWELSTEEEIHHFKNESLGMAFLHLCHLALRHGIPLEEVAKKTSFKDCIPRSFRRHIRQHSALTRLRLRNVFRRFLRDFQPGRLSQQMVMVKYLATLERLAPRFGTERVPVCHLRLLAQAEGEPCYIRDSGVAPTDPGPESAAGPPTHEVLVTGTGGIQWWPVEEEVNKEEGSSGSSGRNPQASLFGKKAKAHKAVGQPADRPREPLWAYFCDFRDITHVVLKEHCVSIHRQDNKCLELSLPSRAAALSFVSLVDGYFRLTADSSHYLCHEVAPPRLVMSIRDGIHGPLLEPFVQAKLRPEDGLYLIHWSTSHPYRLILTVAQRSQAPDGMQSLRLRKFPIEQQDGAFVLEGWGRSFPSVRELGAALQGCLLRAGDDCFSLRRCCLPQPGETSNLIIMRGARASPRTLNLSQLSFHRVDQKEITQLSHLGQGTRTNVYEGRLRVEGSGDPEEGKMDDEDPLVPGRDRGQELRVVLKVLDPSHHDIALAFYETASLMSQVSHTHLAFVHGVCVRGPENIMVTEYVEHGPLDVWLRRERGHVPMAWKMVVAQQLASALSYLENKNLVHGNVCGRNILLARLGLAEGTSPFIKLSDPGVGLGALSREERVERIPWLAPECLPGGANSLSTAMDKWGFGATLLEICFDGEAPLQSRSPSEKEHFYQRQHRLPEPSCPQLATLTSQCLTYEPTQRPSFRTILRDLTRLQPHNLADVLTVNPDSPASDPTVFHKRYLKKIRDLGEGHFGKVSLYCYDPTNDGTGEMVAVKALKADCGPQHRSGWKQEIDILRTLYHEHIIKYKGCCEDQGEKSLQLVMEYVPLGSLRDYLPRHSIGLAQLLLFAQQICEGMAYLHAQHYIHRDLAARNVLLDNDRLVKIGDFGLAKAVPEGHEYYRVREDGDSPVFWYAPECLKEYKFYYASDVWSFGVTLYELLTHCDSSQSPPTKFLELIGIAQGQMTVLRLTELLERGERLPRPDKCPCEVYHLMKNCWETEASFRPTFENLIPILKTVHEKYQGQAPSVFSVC
Summary of the method: (§1)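 Caliper microfluidic assay of peptide-substrate phosphorylation by the relevant JAK enzyme, run at 1 mM ATP; IC50 values are geometric means of at least three determinations.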

[3] = biological target: T1, Tyrosine-protein kinase JAK3 (Homo sapiens, UniProt P52333); test: Inhibition of GST tagged human recombinant JAK3 catalytic domain expressed in baculovirus using peptide substrate preincubated for 60 mins followed by substrate addition and measured after 60 mins by microfluidic assay; summary of the method: as §1
T1 sequence (P52333 whole entry): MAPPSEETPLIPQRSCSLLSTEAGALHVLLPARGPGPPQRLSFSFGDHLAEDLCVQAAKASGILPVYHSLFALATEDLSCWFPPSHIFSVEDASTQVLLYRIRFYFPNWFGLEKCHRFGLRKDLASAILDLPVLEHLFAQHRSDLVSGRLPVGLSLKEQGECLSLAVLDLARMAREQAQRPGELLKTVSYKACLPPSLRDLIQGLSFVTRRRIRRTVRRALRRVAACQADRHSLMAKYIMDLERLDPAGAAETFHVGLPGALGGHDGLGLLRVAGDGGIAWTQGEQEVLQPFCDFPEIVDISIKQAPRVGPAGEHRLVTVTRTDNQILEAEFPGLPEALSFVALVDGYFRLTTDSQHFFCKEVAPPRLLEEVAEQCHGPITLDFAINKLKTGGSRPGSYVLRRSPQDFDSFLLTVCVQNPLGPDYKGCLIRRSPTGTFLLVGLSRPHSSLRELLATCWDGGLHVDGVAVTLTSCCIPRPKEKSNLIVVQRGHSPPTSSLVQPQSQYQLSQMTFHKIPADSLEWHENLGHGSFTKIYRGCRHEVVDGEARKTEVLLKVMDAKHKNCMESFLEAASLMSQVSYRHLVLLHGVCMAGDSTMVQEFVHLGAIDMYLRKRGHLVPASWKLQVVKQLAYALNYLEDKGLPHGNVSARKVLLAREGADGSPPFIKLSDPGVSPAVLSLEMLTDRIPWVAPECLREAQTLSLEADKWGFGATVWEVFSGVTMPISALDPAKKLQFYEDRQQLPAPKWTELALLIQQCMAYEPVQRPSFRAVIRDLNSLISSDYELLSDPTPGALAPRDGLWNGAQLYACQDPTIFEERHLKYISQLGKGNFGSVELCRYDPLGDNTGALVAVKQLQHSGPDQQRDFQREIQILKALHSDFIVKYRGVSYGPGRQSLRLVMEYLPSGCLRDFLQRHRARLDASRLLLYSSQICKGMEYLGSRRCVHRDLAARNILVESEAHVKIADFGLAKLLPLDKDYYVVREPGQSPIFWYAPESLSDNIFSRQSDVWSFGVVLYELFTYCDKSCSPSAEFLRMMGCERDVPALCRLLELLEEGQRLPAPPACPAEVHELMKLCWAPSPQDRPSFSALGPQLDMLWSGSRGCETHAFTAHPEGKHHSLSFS

[4] = biological target: Tyrosine-protein kinase JAK2 (Homo sapiens, UniProt O60674); test: Inhibition of GST tagged human recombinant JAK2 catalytic domain expressed in baculovirus using peptide substrate preincubated for 60 mins followed by substrate addition and measured after 60 mins by microfluidic assay; summary of the method: as §1
Tyrosine-protein kinase JAK2, sequence (O60674 whole entry, the tested form may be a part): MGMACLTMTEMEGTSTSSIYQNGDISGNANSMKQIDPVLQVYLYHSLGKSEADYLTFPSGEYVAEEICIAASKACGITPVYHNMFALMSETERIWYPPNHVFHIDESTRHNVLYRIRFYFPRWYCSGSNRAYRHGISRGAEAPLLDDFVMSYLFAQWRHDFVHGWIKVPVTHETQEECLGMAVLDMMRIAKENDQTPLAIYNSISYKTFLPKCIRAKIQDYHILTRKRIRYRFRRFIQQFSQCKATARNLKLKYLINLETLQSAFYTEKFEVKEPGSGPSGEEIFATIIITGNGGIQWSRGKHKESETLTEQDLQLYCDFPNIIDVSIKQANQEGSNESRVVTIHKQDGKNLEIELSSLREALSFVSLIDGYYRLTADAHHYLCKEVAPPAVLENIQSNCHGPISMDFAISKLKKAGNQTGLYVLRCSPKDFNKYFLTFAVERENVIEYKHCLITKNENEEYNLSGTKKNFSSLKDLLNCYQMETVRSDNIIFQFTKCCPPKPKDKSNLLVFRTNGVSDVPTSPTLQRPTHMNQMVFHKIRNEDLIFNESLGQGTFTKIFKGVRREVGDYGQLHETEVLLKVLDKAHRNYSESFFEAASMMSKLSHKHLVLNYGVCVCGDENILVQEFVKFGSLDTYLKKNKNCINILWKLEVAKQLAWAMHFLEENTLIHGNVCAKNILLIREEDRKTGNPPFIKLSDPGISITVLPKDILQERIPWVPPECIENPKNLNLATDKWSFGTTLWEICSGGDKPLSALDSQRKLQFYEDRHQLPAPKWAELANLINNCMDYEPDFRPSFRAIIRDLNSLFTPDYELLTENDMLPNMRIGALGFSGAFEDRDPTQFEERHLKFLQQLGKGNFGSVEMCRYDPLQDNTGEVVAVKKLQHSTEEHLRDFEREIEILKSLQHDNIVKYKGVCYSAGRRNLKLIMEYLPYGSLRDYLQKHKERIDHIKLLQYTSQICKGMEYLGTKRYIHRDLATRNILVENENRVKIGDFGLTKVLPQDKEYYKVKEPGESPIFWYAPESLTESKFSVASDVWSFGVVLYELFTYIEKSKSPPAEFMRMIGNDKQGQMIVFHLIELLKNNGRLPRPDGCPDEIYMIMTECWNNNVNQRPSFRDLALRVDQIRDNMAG

[5] = biological target: Tyrosine-protein kinase JAK1 (Homo sapiens, UniProt P23458); test: Inhibition of GST tagged human recombinant JAK1 catalytic domain expressed in baculovirus using peptide substrate preincubated for 60 mins followed by substrate addition and measured after 60 mins by microfluidic assay
Tyrosine-protein kinase JAK1, sequence (P23458 whole entry, the tested form may be a part): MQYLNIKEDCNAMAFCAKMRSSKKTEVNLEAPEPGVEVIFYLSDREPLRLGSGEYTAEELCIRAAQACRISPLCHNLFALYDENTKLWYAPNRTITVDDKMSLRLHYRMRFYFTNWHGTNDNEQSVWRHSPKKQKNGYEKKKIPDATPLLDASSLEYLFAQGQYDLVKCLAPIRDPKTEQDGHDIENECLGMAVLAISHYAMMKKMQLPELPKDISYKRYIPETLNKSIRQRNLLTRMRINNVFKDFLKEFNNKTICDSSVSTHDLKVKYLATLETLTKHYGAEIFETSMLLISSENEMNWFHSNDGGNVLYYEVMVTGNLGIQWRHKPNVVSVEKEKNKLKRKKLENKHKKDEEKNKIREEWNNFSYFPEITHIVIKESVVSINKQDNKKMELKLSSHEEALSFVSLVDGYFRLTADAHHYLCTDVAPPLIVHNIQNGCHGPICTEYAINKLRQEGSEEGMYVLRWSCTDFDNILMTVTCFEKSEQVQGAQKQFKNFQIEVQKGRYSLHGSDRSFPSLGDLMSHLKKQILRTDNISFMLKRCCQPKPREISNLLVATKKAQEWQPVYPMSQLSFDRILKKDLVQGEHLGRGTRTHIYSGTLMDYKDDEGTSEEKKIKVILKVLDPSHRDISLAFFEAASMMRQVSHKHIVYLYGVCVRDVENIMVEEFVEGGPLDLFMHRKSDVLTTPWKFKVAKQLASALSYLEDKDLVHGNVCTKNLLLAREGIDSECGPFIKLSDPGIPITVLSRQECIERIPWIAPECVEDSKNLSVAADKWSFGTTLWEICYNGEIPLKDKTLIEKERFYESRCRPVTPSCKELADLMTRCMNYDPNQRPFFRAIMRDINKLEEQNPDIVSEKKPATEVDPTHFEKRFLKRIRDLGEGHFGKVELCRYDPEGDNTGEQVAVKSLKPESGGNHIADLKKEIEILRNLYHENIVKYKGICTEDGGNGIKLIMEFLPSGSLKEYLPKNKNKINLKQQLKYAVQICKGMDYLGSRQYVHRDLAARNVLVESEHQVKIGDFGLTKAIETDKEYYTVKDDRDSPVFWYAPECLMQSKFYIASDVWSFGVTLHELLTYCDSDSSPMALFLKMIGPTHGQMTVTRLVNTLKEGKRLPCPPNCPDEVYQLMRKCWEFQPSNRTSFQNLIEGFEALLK

Janus Kinase (JAK) [6] = biological target: T2, Janus Kinase (JAK) (Homo sapiens, UniProt P52333+P23458+O60674+P29597); test: Inhibition of JAK in human PBMC assessed as reduction in human recombinant IL-2/mouse anti-human CD3 stimulated IFNgamma production preincubated for 1 hr followed by IL2/CD3 stimulation measured after 18 hrs by ELISA
T2 sequence (O60674 whole entry, looked up, one chain of several): as the sequence (O60674 whole entry, the tested form may be a part) above
T2 sequence (P23458 whole entry, looked up, one chain of several): as the sequence (P23458 whole entry, the tested form may be a part) above
T2 sequence (P29597 whole entry, looked up, one chain of several): as the sequence (P29597 whole entry) above
Summary of the method: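 Primary PBMCs stimulated with IL-2; inhibition of IFNγ release measured. IC50 values are geometric means of at least three determinations.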

Liver = test: Metabolic stability in human liver microsomes assessed per mg protein; format: ADME, microsome
Summary of the method: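 Metabolic stability measured as turnover in human liver microsomes.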

[7] = Thermodynamic solubility of the compound in pH 7.4 water buffer using crystalline solid sample; format: physicochemical; conditions: read-out: Therm_solubility
Summary of the method: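 Thermodynamic solubility measured from crystalline solid in water buffered at pH 7.4.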

Janus Kinase (JAK) [8] = biological target: T2, Janus Kinase (JAK)
Janus Kinase (JAK) [9] = biological target: T2, Janus Kinase (JAK); test: Inhibition of JAK in human PBMC assessed as reduction in human recombinant IL-2/ mouse anti-human CD3 stimulated STAT5 phosphorylation at tyrosine residue preincubated for 1 hr followed by IL2/CD3 stimulation after 30 mins by immunofluorescence assay
Janus Kinase (JAK) [10] = biological target: T2, Janus Kinase (JAK); test: Inhibition of JAK in human PBMC assessed as reduction in human recombinant IL-2/ mouse anti-human CD3 stimulated STAT5 phosphorylation at tyrosine residue at 10-fold IC50 preincubated for 1 hr followed by compound washout and subsequent IL2/CD3 stimulation measured after 30 mins by immunofluorescence assay
Summary of the method: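 PBMC wash-out format: cells exposed to compound for 1 h at 10-fold IC50, washed extensively, then pSTAT5 response to IL-2 stimulation followed over time to give a recovery T1/2.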

[11] = biological target: T3, Tyrosine-protein kinase JAK3 (Homo sapiens) (UniProt P52333); test: Inhibition of GST tagged human recombinant JAK3 catalytic domain expressed in baculovirus assessed as time taken for inhibition to reverse by 50% by dilution recovery based microfluidic mobility shift assay
T3 sequence (whole entry): T1 sequence (P52333 whole entry)
Summary of the method: (§2)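 JAK3 inhibition kinetics measured by continuous dilution-recovery in a microfluidic mobility shift format; offset rate (min−1) converted to a recovery T1/2.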

[12] = biological target: T3, Tyrosine-protein kinase JAK3 (Homo sapiens); test: Inhibition of GST tagged human recombinant JAK3 catalytic domain expressed in baculovirus assessed as offset rate by dilution recovery based microfluidic mobility shift assay; summary of the method: as §2

| SMILES | Drug metabolism [1] | IC50 [2] | IC50 [3] | IC50 [4] | IC50 [5] | IC50 (Janus Kinase (JAK) [6]) | Stability (Liver) | solubility thermodynamic [7] | T1/2 (Janus Kinase (JAK) [8]) | IC50 (Janus Kinase (JAK) [9]) | inhibition (Janus Kinase (JAK) [10]) | T1/2 [11] | K [12] |
| --- | --- | --- | --- | --- | --- | --- | --- | --- | --- | --- | --- | --- | --- |
| CCc1cc(O)ccc1-c1ccc2c(-c3nc4c([nH]3)CCN(C(=O)c3cnc(N5CCCCC5)cn3)C4)n[nH]c2c1 | 17 µL/min | – | – | – | – | – | – | – | – | – | – | – | – |
| CCCc1cc(O)ccc1-c1ccc2c(-c3nc4ccccc4[nH]3)n[nH]c2c1 | – | 437 nM | 166 nM | 17.3 nM | 9.7 nM | 75.4 nM | – | – | – | – | – | – | – |
| CCc1cc(O)c(F)cc1-c1ccc2c(-c3nc4c([nH]3)CCN(C(=O)c3ccc(F)cc3)C4)n[nH]c2c1 | 37 µL/min | 0.8 nM | 1.7 nM | 0.3 nM | < 0.1 nM | 35 nM | 48 µL/min | – | – | – | – | – | – |
| CCc1cc(O)c(F)cc1-c1ccc2c(-c3nc4c([nH]3)CN(Cc3ccccc3)CC4)n[nH]c2c1 | > 360 µL/min | 57.5 nM | 31 nM | 15.9 nM | 1.8 nM | 30.4 nM | 75 µL/min | – | – | – | – | – | – |
| CCc1c(-c2ccc3c(-c4nc5ccccc5[nH]4)n[nH]c3c2)ccc(O)c1F | 46 µL/min | – | – | – | – | 204.8 nM | – | – | – | – | – | – | – |
| CCc1cc(O)ccc1-c1ccc2c(C(N)=O)n[nH]c2c1 | – | 54.5 nM | 4.3 nM | 4.2 nM | 1.7 nM | 19.1 nM | – | 15 µM | – | – | – | – | – |
| CCc1cc(O)ccc1-c1ccc2c(C(=O)N(C)C)n[nH]c2c1 | – | > 10000 nM | > 10000 nM | > 10000 nM | 2760 nM | > 10000 nM | – | – | – | – | – | – | – |
| Oc1cccc(-c2ccc3c(-c4nc5ccccc5[nH]4)n[nH]c3c2)c1 | – | 291 nM | 493 nM | 101 nM | 68.6 nM | 572.7 nM | – | – | – | – | – | – | – |
| CC(C)c1cc(O)ccc1-c1ccc2c(-c3nc4ccccc4[nH]3)n[nH]c2c1 | – | 392 nM | 293 nM | 79.6 nM | 26.8 nM | 250.3 nM | – | – | – | – | – | – | – |
| CCc1cc(O)ccc1-c1ccc2c(-c3nc4c([nH]3)CN(C(C)=O)CC4)n[nH]c2c1 | 5.5 µL/min | 22.7 nM | 7.1 nM | 3.3 nM | 0.5 nM | 4.5 nM | 42 µL/min | 10 to 20 µM | – | – | – | – | – |
| CCc1cc(O)ccc1-c1ccc2c(C(=O)Nc3ccc(C)nc3)n[nH]c2c1 | – | 816 nM | 418 nM | 58.8 nM | 60 nM | 277.8 nM | – | 0.5 µM | 4.5 h | – | – | – | – |
| C[C@@H]1CCN(C(=O)N2CCCC2)C[C@@H]1N(C)c1ncnc2[nH]ccc12 | < 3.5 µL/min | 1630 nM | 139 nM | 124 nM | 37.5 nM | – | 82 µL/min | – | – | 27 nM | inactive | – | – |
| C[C@@H]1CCN(C(=O)N2CC[C@@H](S(=O)(=O)c3cccc(O)c3)C2)C[C@@H]1N(C)c1ncnc2[nH]ccc12 | > 200 µL/min | 959 nM | 34.1 nM | 21.2 nM | 2.3 nM | – | 131 µL/min | 20 µg/mL | – | 343 nM | inactive | 0.467 h | 0.024 min⁻¹ |
| CCc1cc(O)c(F)cc1-c1ccc2c(-c3nc4ccccc4[nH]3)n[nH]c2c1 | > 360 µL/min | 15.3 nM | 16.7 nM | 7.9 nM | 0.8 nM | 47.9 nM | – | – | 3.5 h | – | – | – | – |
| CCc1cc(O)ccc1-c1ccc2c(-c3nc4c([nH]3)CN(C)CC4)n[nH]c2c1 | < 1.9 µL/min | 20.1 nM | 2.9 nM | 6.4 nM | 2.1 nM | 18.6 nM | 56 µL/min | 10 to 20 µM | – | – | – | – | – |
| CCc1cc(O)ccc1-c1ccc2c(-c3nc4c([nH]3)CN(S(C)(=O)=O)CC4)n[nH]c2c1 | 7.3 µL/min | 25.1 nM | 1.3 nM | 5.6 nM | 1.3 nM | 39.1 nM | 18 µL/min | – | – | – | – | – | – |
| CCc1cc(O)ccc1-c1ccc2c(C(=O)NC)n[nH]c2c1 | – | 796 nM | 125 nM | 40.9 nM | 7.5 nM | 9.1 nM | – | 14 µM | – | – | – | – | – |
| CCc1cc(O)ccc1-c1ccc2c(-c3ncc[nH]3)n[nH]c2c1 | – | 4.6 nM | 0.8 nM | 0.8 nM | 0.9 nM | 10.4 nM | – | 4.1 µM | – | – | – | – | – |
